NR1D1 modulator: modulators of human Rev-erb alpha DNA binding | activity, % at 10 µM | Rev-erbα–FITC-DNA binding, fluorescence polarization, 90 min | 0.79% of 370,000 active | AID 1259318;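 active = activity above about 14%, limit read from the data; passing the limit was not always enough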;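 note: 0% = DMSO wells with 35 nM protein and 100% = DMSO wells with 750 nM protein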
NR2E3 ag-1: agonists of human nuclear receptor NR2E3 | inhibition of corepressor binding, % at 4.78 µM | Q9Y5X4 | AID 2300 | GST-NR2E3/biotin-RetCOR TR-FRET, 1536-well | 0.12% of 320,000 active;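 active = percent inhibition above the cutoff of mean plus 3 SD of all tested compounds, set per screening campaign, cut at about 20% in these data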;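 note: 0% = DMSO wells and 100% = biotin wells as full block of FRET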
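Material – GST-tagged NR2E3 plus biotinylated RetCOR corepressor · Quantity – NR2E3 fusion 1.35 nM · Times – 5 h incubation at 4 °C · Medium – pH 7.5 Tris-based buffer · Technique – TR-FRET, Eu(K)-anti-GST donor, streptavidin-D2 acceptor, ex 340, em 617/671 nm · Benchmarks – high control biotin, low control 0.6% DMSO · Format – 1536-well plates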
PKA-R1A activ: activates the PKA-R1A holoenzyme complex; activation, % at 11.4 µM; PKA-R1A dissociation, Cy5-IP20 fluorescence polarization; scaled: DMSO 0%, 113 µM cGMP 100%; AID 504707; 0.083% of 340,000 active;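 active = percent activation above the mean of all tested compounds plus 3 SD, cut at about 19% in these data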;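 note: higher means more PKAc released from R1A so a rise in polarization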
NR2E3 ag-2: human photoreceptor-specific nuclear receptor agonism. Q9Y5X4. CHO-S Gal4-NCOR/VP16-NR2E3 two-hybrid, luciferase. inhibition of corepressor binding, % at 3.98 µM. 0.35% of 360,000 active;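 active = inhibition above the mean of all tested compounds plus 3 SD, cut at about 70% in these data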;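 note: 0% = DMSO with NR2E3 transfected cells and 100% = cells lacking NR2E3 construct; higher means lower luciferase signal from less NR2E3 corepressor binding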
PKA-R2B act: activates the human PKA-R2B holoenzyme complex. PKA-R2B holoenzyme dissociation, Cy5-IP20 fluorescence polarization; R2B truncated from residue 108, S112A mutant; 0% DMSO only, 100% 113 µM cGMP. activation, % at 11.4 µM. 0.079% of 340,000 active. AID 504700;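 active = activation above a cutoff set at the mean over all compounds plus 3 SD, cut at about 18% in these data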;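 note: higher means more holoenzyme dissociation and a rise in polarization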
Target sequence (P31323 whole entry, looked up, other chains not shown, the tested form may be a part): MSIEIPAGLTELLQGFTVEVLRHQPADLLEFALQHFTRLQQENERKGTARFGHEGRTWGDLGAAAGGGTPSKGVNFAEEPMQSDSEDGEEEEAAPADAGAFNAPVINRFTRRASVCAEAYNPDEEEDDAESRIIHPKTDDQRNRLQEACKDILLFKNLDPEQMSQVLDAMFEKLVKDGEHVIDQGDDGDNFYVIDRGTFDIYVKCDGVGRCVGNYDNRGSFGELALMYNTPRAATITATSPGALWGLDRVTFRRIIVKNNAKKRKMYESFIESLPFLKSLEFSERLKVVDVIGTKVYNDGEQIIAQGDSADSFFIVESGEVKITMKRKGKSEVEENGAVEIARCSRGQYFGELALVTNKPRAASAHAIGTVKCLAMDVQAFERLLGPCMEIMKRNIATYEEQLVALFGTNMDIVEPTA
PG9 Ab binder: binds the HIV-1 gp120 antibody PG9; 0.43% of 360,000 active; TR-FRET gp120-PG9 antibody binding; AID 624416; inhibition, % at 6.7 µM; in the data active = inhibition above about 8.5%
NR2E3 ag conf: confirmation of human NR2E3 agonists; 51% of 2,300 active; inhibition, % at 3.98 µM; CHO-S mammalian two-hybrid NR2E3-NCOR, luciferase luminescence; shares compounds with NR2E3 ag-2;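 active = average inhibition above a cutoff equal to the mean inhibition of all tested compounds plus one SD, cut at about 70% in these data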;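 note: 0% = DMSO in NR2E3 cells and 100% = DMSO in cells lacking NR2E3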
GAL4-VP16 luc: counter-screen for NR2E3 agonists: GAL4-VP16 reporter inhibitors; shares compounds with NR2E3 ag-2; CHO-S GAL4-VP16 luciferase reporter, luminescence; inhibition, % at 3.98 µM; 29% of 2,300 active;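 active = mean inhibition above a cutoff equal to the average over all tested compounds plus one standard deviation, cut at about 70% in these data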;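 note: luciferase from a UAS reporter driven by GAL4-VP16 transactivation; 0% = DMSO with VP16-transfected cells and 100% = DMSO with cells lacking VP16; higher means less reporter light so more repression of VP16 activity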
The depositor's hits bear a star; . = not tested or not shown. Shown are actives, neighbours in structure and some others; about 1.6% of the full set was active somewhere.

SMILES	NR1D1 modulator	NR2E3 ag-1	PKA-R1A activ	NR2E3 ag-2	PKA-R2B act	PG9 Ab binder	NR2E3 ag conf	GAL4-VP16 luc
O=C(OC(c1ccccc1)c1nccc2ccccc12)c1ccccc1 (configuration not stated)	1	.	0	75*	4	-1	71*	31
Cc1ccc(-c2nc3ccccc3n3nnnc23)cc1	4	.	4	-29	-1	-1	.	.
FC(F)(F)c1cccc(N2CCN(C(=S)Nc3nccc4ccccc34)CC2)c1	3	.	.	.	.	.	.	.
c1ccc(Cn2ncc3c(Nc4ccccc4)ncnc32)cc1	4	1	-1	5	1	0	.	.
Cn1cc(CNCc2ccc(OC(F)(F)F)cc2)c(-c2ccc3c(c2)OCCO3)n1	6	-2	-1	76*	9	-1	90*	79*
Cc1ccccc1C(=O)Oc1cccc(Nc2ncnc3ccccc23)c1	-2	-2	16	72*	-8	-3	43	68
CC(C)CNc1ncnc2c1ncn2[C@H]1CN(Cc2ccc(-c3ccccc3)cc2)C[C@@H](CO)O1	-6	.	.	63	.	0	89*	67
CNC(=O)CSc1nc2cc(S(=O)(=O)Nc3ccc(OC)cc3)ccc2o1	-8	3	2	15	-1	-2	.	.
O=C(CNc1ccc(C(F)(F)F)cc1)Nc1cccc(S(=O)(=O)N2CCCC2)c1	13	1	-9	-30	-13	-2	.	.
Cc1nc2ccccc2cc1OCc1ccc(Cl)cc1	1	2	-3	78*	-2	-1	92*	73*
CCOC(=O)c1cc(-c2ccccc2)sc1NC(=O)CC(C)C	2	-4	5	-33	-11	1	.	.
O=C(OCc1ccccc1)[C@H](Cc1ccccc1)NC(=O)[C@@H]1CC=C[C@@H]2CCN(Cc3ccccc3)C(=O)[C@@H]21	0	.	.	.	.	.	.	.
Cc1nc2c(-c3ccc(Cl)cc3)c(C)[nH]n2c(=O)c1Cc1ccccc1	-1	1	1	88*	6	-1	99*	57
CCN(Cc1cn(Cc2ccc(C)cc2)nn1)S(=O)(=O)c1ccccc1Br	1	.	.	.	.	.	.	.
Cc1nn(Cc2ccc(Cl)c(Cl)c2)c(C)c1NC(=O)c1sc2ccccc2c1Cl	19	0	-11	51	-6	1	57	29
Cc1csc2ncnc(N3CCN(C(=S)Nc4ccc(F)cc4F)CC3)c12	0	1	.	61	.	-2	93*	82*
Cc1ccc(-c2csc(N3C(=N)SCC3=O)n2)cc1	7	-1	.	.	.	0	.	.
COc1cccc2c1C(=O)c1c(O)c3c(c(O)c1C2=O)C[C@@](O)(C(=O)CO)C[C@@H]3O[C@H]1C[C@H](N)[C@@H](O)[C@H](C)O1	-12	-2	-29	-28	-13	.	.	.
COc1ccc(OC)c2c1C(=O)C(Cl)=C(Cl)C2=O	-1	-16	-3	102*	3	0	99*	68
COc1ccc(/C=C/c2c(-c3ccc(OC)cc3)sc3ccc(N4CCOCC4)cc23)cc1	.	-1	8	-5	-1	.	.	.
CCOc1cc(/C=N/Nc2cc(C)nc(-n3nc(C)cc3C)n2)ccc1O	-13	0	-5	90*	-1	-1	3	-11
Cc1ccc(S(=O)(=O)N2c3ccc(F)cc3C[C@H]2CSc2ccccc2)cc1	-3	.	.	.	.	.	.	.
Cc1ccc(-c2nnc(SCC(=O)Nc3ccc(OCc4ccccc4)cc3)n2-c2ccc(Cl)cc2)cc1	4	.	.	.	.	.	.	.
COc1ccc2c(c1)CCCN2C(=O)C1CCCN(S(=O)(=O)c2ccc(Cl)s2)C1 (configuration not stated)	5	.	.	.	.	.	.	.
CC(CNC(=O)c1cc(COc2ccc3ncccc3c2)on1)c1ccccc1 (configuration not stated)	-5	0	10	105*	-1	1	96*	80*
SMILES	NR1D1 modulator	NR2E3 ag-1	PKA-R1A activ	NR2E3 ag-2	PKA-R2B act	PG9 Ab binder	NR2E3 ag conf	GAL4-VP16 luc
COCC1CCCN(C(=O)c2cc(COc3ccc4ncccc4c3)on2)C1 (configuration not stated)	-3	2	-9	105*	-11	-2	94*	87*
CCCC[C@H](C)C[C@H](O)/C=C/[C@H]1[C@H](O)CC(=O)[C@@H]1CCCC/C=C/C(=O)O	-4	.	.	.	.	.	.	.
c1ccc2c(c1)CCN(c1ncnc3c1[nH]c1ccccc13)C2	-3	2	-7	89*	4	0	95*	88*
Clc1c(Cl)c(Cl)c2n[nH]nc2c1Cl	-1	-4	-7	64	-6	2	96*	81*
NC(=O)c1ccc(N2CCN(S(=O)(=O)c3cccs3)CC2)c([N+](=O)[O-])c1	0	.	4	82*	5	-1	95*	78*
COC(=O)Cc1nnn2c1[C@@H](C)[C@@H](c1ccccc1Br)OC[C@H](C)C2	3	.	.	.	.	1	.	.
CC(C)(C)OC(=O)N1CCC(N[C@@H](Cc2ccccc2)C(=O)NCCc2c[nH]c3ccccc23)(C(=O)NC2CCCCC2)CC1	2	.	.	.	.	.	.	.
C#CCN1CC(N(C)CCOC(=O)c2ccc(OC)c(OC)c2)CS1(=O)=O (configuration not stated)	-2	.	.	.	.	.	.	.
C/C(=N\NC(=S)Nc1cccc(C)c1)c1ccccc1	-2	-2	2	71*	-1	-1	-18	-78
Cc1ccc2oc(/N=C(\N)NC(=O)C(C)(C)C)nc2c1	5	3	-6	91*	-5	0	92*	66
CC(=O)Nc1cccc(-c2cc(C(C)=O)c3n(c2=O)CCC3)c1	0	.	.	.	.	.	.	.
O=C(COC(=O)C1COc2ccccc2O1)NC1CCCCC1 (configuration not stated)	-1	.	11	-12	5	-1	.	.
COCCn1c(C)c(C)c2c(NCCc3ccccc3)ncnc21	2	.	-6	52	-2	-3	1	-94
COc1ccc2ccccc2c1CN1CCN(c2ncc(Cc3ccccc3)cn2)CC1	4	.	.	.	.	-3	.	.
Cn1cc(S(=O)(=O)Nc2ccc(F)c(Cl)c2)c(=O)n(C)c1=O	3	0	-10	-7	-7	2	.	.
Cc1ccc(/C=C2\SC(=S)N(CCCC(=O)Nc3cccc(C(=O)O)c3)C2=O)cc1	-7	2	-4	85*	-5	-1	40	89*

Assay outcomes as filed in PubChem BioAssay.
